# Assay results: ChEMBL document CHEMBL1124429, “Heterocyclic analogues of benzamide antiarrhythmic agents” (J Med Chem, 1989)
# “And” between values parts separate entries of the source, which are not always exact repeats. Equal values may be shown once.
# Columns and labels:
# Canis familiaris [1] = organism: Canis familiaris; assay: Percent change from control in the rate of rise of phase 0 of the action potential at 10 uM concentration on Canine Purkinje fibers.; design: species or system Canis lupus familiaris, Purkinje fiber; conditions: dog, in vitro
# Canis familiaris [2] = organism: Canis familiaris; assay: Maximum Percent change from control in the rate of rise of phase 0 of the action potential at 100 uM concentration on Canine Purkinje fibers.; assay type: Canis lupus familiaris, Purkinje fiber; conditions: dog, in vitro
# Procedure, shortened: (§1)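 Isolated canine Purkinje fibers were superfused with physiological saline gassed with 95% O2/5% CO2 (pH 7.35–7.40) at 36 ± 0.5 °C. Paced at 1.0 Hz with 2-ms pulses at twice diastolic threshold. After up to 1 h stabilization, compounds were tested over 10^-8 to 10^-3 M, 30 min per concentration, one compound per fiber, with vehicle controls. Intracellular microelectrodes (3 M KCl) recorded Vmax and APD95; maximum percent change from control is reported with its concentration.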
# Canis familiaris [3] = organism: Canis familiaris; assay: Maximum Percent change from control in the rate of rise of phase 0 of the action potential at 10 uM concentration on Canine Purkinje fibers.; assay type: functional, Canis lupus familiaris, Purkinje fiber; conditions: dog, in vitro; procedure, shortened: as §1
# Canis familiaris [4] = organism: Canis familiaris; assay: Maximum Percent change from control in the rate of rise of phase 0 of the action potential at 30 uM concentration on Canine Purkinje fibers.; design: species or system Canis lupus familiaris, Purkinje fiber; conditions: dog, in vitro; procedure, shortened: as §1
# Canis familiaris [5] = organism: Canis familiaris; assay: Maximum percent change in conduction time (CT) at 100 uM concentration tested on Canine ventricular muscle fibre; assay type: functional, Canis lupus familiaris, Muscle tissue
# Procedure, shortened: (§2)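 Canine right ventricular papillary muscle strips were superfused at 36 ± 0.5 °C with saline gassed with 95% O2/5% CO2. Diastolic threshold was found with 2-ms stimuli at 4000 ms cycle length, then pacing at 4× threshold for 60 min equilibration. FRP was measured at 1000 ms cycle length by S1-S2 premature stimulus after every tenth S1. Conduction time came from a bipolar electrogram. Various compound concentrations were tested, one compound per strip, with vehicle controls. Percent change from control was taken at 10 µM, or the maximum change with its concentration; for N ≥ 3, mean with range.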
# Canis familiaris [6] = organism: Canis familiaris; assay: Percent change from control in conduction time (CT) at 10 uM concentration tested on Canine ventricular muscle fibre.; M is minimal(<10% change in CT); assay type: functional; conditions: Canis lupus familiaris, Muscle tissue; procedure, shortened: as §2
# Canis familiaris [7] = organism: Canis familiaris; assay: Maximum percent change in repolarization at 100 uM concentration on Canine Purkinje fibers.; assay type: functional, Canis lupus familiaris, Purkinje fiber; procedure, shortened: as §1
# Canis familiaris [8] = organism: Canis familiaris; assay: Maximum percent change in repolarization at 10 uM concentration on Canine Purkinje fibers.; assay type: functional, Canis lupus familiaris, Purkinje fiber; procedure, shortened: as §1
# Canis familiaris [9] = organism: Canis familiaris; assay: Percent change in repolarization at 10 Purkinje fibers.; value ranges from 9-18; assay type: functional, Canis lupus familiaris, Purkinje fiber
# Procedure, shortened: (§3)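 Canine Purkinje fibers were held in oxygenated (95% O2–5% CO2) physiological saline, pH 7.35–7.40, at 36 ± 0.5 °C and paced at 1.0 Hz with 2-ms pulses at twice diastolic threshold. Intracellular microelectrodes (3 M KCl) recorded Vmax and APD95 simultaneously. After up to 1 h of stabilization, compounds were tested from 10^-8 to 10^-3 M with 30 min per concentration. One compound per fiber, with vehicle controls. For N ≥ 3, values are the mean with the range.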
# Canis familiaris [10] = organism: Canis familiaris; assay: Percent change from control in the functional refractory period (FRP) at 10 uM conc. on Canine ventricular muscle fibre.; design: species or system Canis lupus familiaris, Muscle tissue; procedure, shortened: as §2
# Canis familiaris [11] = organism: Canis familiaris; assay: Maximum percent change in functional refractory period (FRP) at 100 uM on Canine ventricular muscle fibre.; design: species or system Canis lupus familiaris, Muscle tissue; procedure, shortened: as §2
# Cavia porcellus [12] = organism: Cavia porcellus; assay: Concentration of compound which gives a 20% decrease in contractile force was tested from individual experiments on papillary muscle of guinea pig, activity was expressed as EC-20.; assay type: functional; conditions: Muscle tissue
# Procedure, shortened: (§4)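 Contractile force measured in an isolated cardiac muscle preparation. Value is the concentration giving a 20% decrease in force of contraction. NR marks that this decrease was not reached. Values come from individual experiments; for N ≥ 3, the mean is given with the range.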
# Canis familiaris [13] = organism: Canis familiaris; assay: Percent change from control in the rate of rise of phase 0 of the action potential at 10 uM concentration on Canine Purkinje fibers.; value ranges from -17 - -7; assay type: organism-based, Canis lupus familiaris, Purkinje fiber; conditions: dog, in vitro
# Canis familiaris [14] = organism: Canis familiaris; assay: Maximum percent change in conduction time (CT) at 0.1 uM concentration tested on Canine ventricular muscle fibre; assay type: functional, Canis lupus familiaris, Muscle tissue; procedure, shortened: as §2
# Canis familiaris [15] = organism: Canis familiaris; assay: Maximum percent change in conduction time (CT) at 10 uM concentration tested on Canine ventricular muscle fibre; assay type: functional, Canis lupus familiaris, Muscle tissue; procedure, shortened: as §2
# Canis familiaris [16] = organism: Canis familiaris; assay: Percent change from control in conduction time (CT) at 10 uM concentration tested on Canine ventricular muscle fibre.; assay type: functional, Canis lupus familiaris, Muscle tissue; procedure, shortened: as §2
# Canis familiaris [17] = organism: Canis familiaris; assay: Maximum percent change in repolarization at 30 uM concentration on Canine Purkinje fibers.; assay type: functional, Canis lupus familiaris, Purkinje fiber; procedure, shortened: as §1
# Canis familiaris [18] = organism: Canis familiaris; assay: Percent change in repolarization at 10 Purkinje fibers.; value ranges from -19 - 1; assay type: functional, Canis lupus familiaris, Purkinje fiber; procedure, shortened: as §3
# Canis familiaris [19] = organism: Canis familiaris; assay: Maximum percent change in functional refractory period (FRP) at 1 uM on Canine ventricular muscle fibre.; design: species or system Canis lupus familiaris, Muscle tissue; procedure, shortened: as §2
# Cavia porcellus [20] = organism: Cavia porcellus; assay: Concentration of compound which gives a 20% decrease in contractile force was tested on papillary muscle of guinea pig, activity was expressed as EC-20.; assay type: functional; conditions: Muscle tissue; procedure, shortened: as §4
# Canis familiaris [21] = organism: Canis familiaris; assay: Percent change from control in the rate of rise of phase 0 of the action potential at 10 uM concentration on Canine Purkinje fibers; value ranges from 8.0-4.0; design: species or system Canis lupus familiaris, Purkinje fiber; conditions: dog
# Canis familiaris [22] = organism: Canis familiaris; assay: The maximum change from control in the rate of rise of phase 0 of the action potential at 10 uM concentration on Canine Purkinje fibers.; design: species or system Canis lupus familiaris, Purkinje fiber; conditions: dog; procedure, shortened: as §3
# Canis familiaris [23] = organism: Canis familiaris; assay: The maximum percent change from control in the rate of rise of phase 0 of the action potential at 100 uM concentration on Canine Purkinje fibers.; design: species or system Canis lupus familiaris, Purkinje fiber; conditions: dog, in vitro; procedure, shortened: as §3
# Canis familiaris [24] = organism: Canis familiaris; assay: Maximum percent change in conduction time (CT) at 1 uM concentration tested on Canine ventricular muscle fibre; assay type: functional, Canis lupus familiaris, Muscle tissue; procedure, shortened: as §2
# Canis familiaris [25] = organism: Canis familiaris; assay: Percent change from control in conduction time (CT) at 10 uM concentration tested on Canine ventricular muscle fibre; value ranges from -12.0-2.0; assay type: functional, Canis lupus familiaris, Muscle tissue; procedure, shortened: as §2
# Canis familiaris [26] = organism: Canis familiaris; assay: Percent change in repolarization at 10 Purkinje fibers.; assay type: functional, Canis lupus familiaris, Purkinje fiber; procedure, shortened: as §3
# Canis familiaris [27] = organism: Canis familiaris; assay: Maximum percent change in functional refractory period (FRP) at 100 uM on Canine ventricular muscle fibre; value ranges from 7-26; design: species or system Canis lupus familiaris, Muscle tissue; procedure, shortened: as §2
# Canis familiaris [28] = organism: Canis familiaris; assay: Percent change from control in the functional refractory period (FRP) at 10 uM concentration on Canine ventricular muscle fibre; value ranges from 2-17; design: species or system Canis lupus familiaris, Muscle tissue; procedure, shortened: as §2
# Canis familiaris [29] = organism: Canis familiaris; assay: Percent change from control in the rate of rise of phase 0 of the action potential at 10 uM concentration on Canine Purkinje fibers.; value ranges from -18 - -4; assay type: organism-based, Canis lupus familiaris, Purkinje fiber; conditions: dog, in vitro
# Canis familiaris [30] = organism: Canis familiaris; assay: The maximum percent change in action potential (Vmax ) at concentration observed (100 uM was tested on Canine Purkinje fibers.; design: species or system Canis lupus familiaris, Purkinje fiber; conditions: dog; procedure, shortened: as §3
# Canis familiaris [31] = organism: Canis familiaris; assay: Maximum percent change in conduction time (CT) at 100 uM concentration tested on Canine ventricular muscle fibre; value ranges from 6-27; assay type: functional, Canis lupus familiaris, Muscle tissue; procedure, shortened: as §2
# Canis familiaris [32] = organism: Canis familiaris; assay: Maximum percent change in repolarization at 1 uM concentration on Canine Purkinje fibers.; assay type: functional, Canis lupus familiaris, Purkinje fiber; procedure, shortened: as §1
# Canis familiaris [33] = organism: Canis familiaris; assay: Percent change in repolarization at 10 Purkinje fibers.; value ranges from -6 -2; assay type: functional, Canis lupus familiaris, Purkinje fiber; procedure, shortened: as §3
# Canis familiaris [34] = organism: Canis familiaris; assay: Percent change from control in the functional refractory period (FRP) at 10 uM conc. on Canine ventricular muscle fibre.; value ranges from -1 - 16; design: species or system Canis lupus familiaris, Muscle tissue; procedure, shortened: as §2
# Canis familiaris [35] = organism: Canis familiaris; assay: Maximum percent change in functional refractory period (FRP) at 100 uM on Canine ventricular muscle fibre.; value ranges from -3 - 26; design: species or system Canis lupus familiaris, Muscle tissue; procedure, shortened: as §2
# Canis familiaris [36] = organism: Canis familiaris; assay: Maximum Percent change from control in the rate of rise of phase 0 of the action potential at 1 uM concentration on Canine Purkinje fibers.; design: species or system Canis lupus familiaris, Purkinje fiber; procedure, shortened: as §1
smiles,measurement,setting,value
CCN(CC)CCNC(=O)c1cc2ccccc2[nH]1,Vmax,Canis familiaris [1],-2.3%
same,Vmax,Canis familiaris [2],-35%
same,Vmax,Canis familiaris [3],5%
same,Vmax,Canis familiaris [4],-6%
same,CT,Canis familiaris [5],15%
same,CT,Canis familiaris [6],Minimal
same,APD95,Canis familiaris [7],-24%
same,APD95,Canis familiaris [8],16% and 18%
same,APD95,Canis familiaris [9],14.3%
same,FRP,Canis familiaris [10],15%
same,FRP,Canis familiaris [11],24%
same,EC20,Cavia porcellus [12],16 µM
CCN(CC)CCCNC(=O)c1cc2cccc(O)c2[nH]1,Vmax,Canis familiaris [13],-11%
same,Vmax,Canis familiaris [2],-45%
same,Vmax,Canis familiaris [4],-20% and -26%
same,CT,Canis familiaris [14],-8%
same,CT,Canis familiaris [15],-23%
same,CT,Canis familiaris [16],-3%
same,APD95,Canis familiaris [7],-53%
same,APD95,Canis familiaris [17],-14%
same,APD95,Canis familiaris [18],-10%
same,FRP,Canis familiaris [19],8%
same,FRP,Canis familiaris [10],9%
same,FRP,Canis familiaris [11],19%
same,EC20,Cavia porcellus [20],36 µM
CCN(CC)CCNC(=O)c1ccc(N)cc1 [PROCAINAMIDE],Vmax,Canis familiaris [21],-1.5%
same,Vmax,Canis familiaris [22],4%
same,Vmax,Canis familiaris [23],-10%
same,CT,Canis familiaris [5],4%
same,CT,Canis familiaris [24],5%
same,CT,Canis familiaris [25],-3%
same,APD95,Canis familiaris [7],3%
same,APD95,Canis familiaris [8],1%
same,APD95,Canis familiaris [26],-1%
same,FRP,Canis familiaris [27],14.3%
same,FRP,Canis familiaris [28],8.7%
CCN(CC)CCNC(=O)c1cccc2[nH]ccc12,Vmax,Canis familiaris [29],-10.5%
same,Vmax,Canis familiaris [30],-19%
same,Vmax,Canis familiaris [4],-22% and -26%
same,CT,Canis familiaris [31],14.7%
same,CT,Canis familiaris [6],Minimal
same,APD95,Canis familiaris [7],-25%
same,APD95,Canis familiaris [32],-6%
same,APD95,Canis familiaris [17],-20%
same,APD95,Canis familiaris [33],-3%
same,FRP,Canis familiaris [34],6.3%
same,FRP,Canis familiaris [35],10.7%
same,Vmax,Canis familiaris [36],-14%
